We go through 20 compounds from ChEMBL document CHEMBL1122685, “Identification of an acridine photoaffinity probe for trypanocidal action” (1984).

Common to all, as to format: functional
The test system of assay [1] is Trypanosoma brucei. Kind of assay: Trypanocidal activity against Trypanosoma brucei, exposure of parasites to compound prior to injection into mice at 10 e-5 M concentration in presence of light. On the set-up: unit: days. Summed up: (§1)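 DEAE-purified T. brucei EATRO 110 at 5×10^6/mL in TSG was mixed with drug at the final concentration by gentle rotation for 10 min. Samples were light-activated for 10 min under a 30W fluorescent lamp 4 cm above. 5×10^5 treated parasites in 0.1 mL were injected ip into Swiss mice, five per group. Survival was scored daily for 30 days and reported as mean days ±SD, with untreated controls.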

The test system of assay [2] is Trypanosoma brucei. Kind of assay: Trypanocidal activity against Trypanosoma brucei, exposure of parasites to compound prior to injection into mice at 10 e-4 M concentration in dark conditions. The gist of the method: (§2)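 T. brucei EATRO 110 was separated from blood on DEAE-cellulose and washed in Tris-saline-glucose (TSG). Parasites at 5×10^6/mL in TSG were gently rotated 10 min with drug at the final concentration, kept dark under a red safelight until injection. Swiss mice, five per group, received 5×10^5 parasites ip in 0.1 mL. Read-out was mean days survival ±SD over 30 days, against untreated-parasite controls.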

The test system of assay [3] is Trypanosoma brucei. Nature of the assay: Trypanocidal activity against Trypanosoma brucei, exposure of parasites to compound prior to injection into mice at 10 e-6 M concentration in dark conditions. Summed up:
as §2

Assay [4] relates to Trypanosoma brucei. Nature of the assay: Trypanocidal activity against Trypanosoma brucei, exposur of parasites to compound prior to injection into mice at 10 e-6 M concentration in presence of light. More on the design: unit: days. The gist of the method:
as §1

Assay [5] concerns Trypanosoma brucei. Nature of the assay: Trypanocidal activity against Trypanosoma brucei, exposure of parasites to compound prior to injection into mice at 10 e-5 M concentration in dark conditions. The gist of the method:
as §2

Assay [6] relates to Trypanosoma brucei. Nature of the assay: Trypanocidal activity against Trypanosoma brucei, exposure of parasites to compound prior to injection into mice at 10 e-4 M concentration in presence of light. More on the design: unit: days. The gist of the method:
as §1

In assay [7] the test system is Trypanosoma brucei. Nature of the assay: Compound is evaluated for trypanocidal activity against Trypanosoma brucei, by exposing the parasites directly to compound prior to injection to mice at 10 e-7 M concentration in presence of light. More on the design: unit: days. The gist of the method:
as §1

Assay [8] concerns Trypanosoma brucei. Kind of assay: Compound is evaluated for trypanocidal activity against Trypanosoma brucei, by exposing the parasites directly to compound prior to injection to mice at 10 e-7 M concentration in dark conditions. On the set-up: unit: days. Summed up:
as §2

The test system of assay [9] is Trypanosoma brucei. Kind of assay: Compound is evaluated for trypanocidal activity against Trypanosoma brucei, by exposing the parasites directly to compound prior to injection to mice at 10 e-6 M concentration (pre) in presence of light. The gist of the method:
(§3)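 Compound was irradiated 1 h before contact with T. brucei EATRO 110 (5×10^6/mL in TSG, final drug concentration). After 10 min gentle rotation, the mixture was irradiated again for 10 min under a 30W fluorescent lamp at 4 cm. 5×10^5 parasites in 0.1 mL were given ip to five Swiss mice per group. Read-out was mean days survival ±SD over 30 days, with untreated controls.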

The test system of assay [10] is Trypanosoma brucei. Kind of assay: Compound is evaluated for trypanocidal activity against Trypanosoma brucei, by exposing the parasites directly to compound prior to injection to mice at 10 e-6 M concentration (pre) in dark conditions. Summed up:
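Drug was preirradiated 1 h with visible light, then added at the final concentration to T. brucei EATRO 110 (5×10^6/mL in TSG) and rotated 10 min. The parasites were then kept dark with a red safelight. Swiss mice, five per group, were injected ip with 0.1 mL holding 5×10^5 parasites. Mean days survival ±SD was scored over 30 days against untreated-parasite controls.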

In assay [11] the test system is Trypanosoma brucei. Kind of assay: Compound is evaluated for trypanocidal activity against Trypanosoma brucei, by exposing the parasites directly to compound prior to injection to mice at 10 e-5 M concentration (pre) in presence of light. The gist of the method:
as §3

Turning to `C[n+]1c2ccccc2cc2c(N)cccc21.[Cl-]`, the Activity in the assay on Trypanosoma brucei [1] is 6.4; with Trypanosoma brucei [3], 4; with Trypanosoma brucei [4], 4.2; in the assay with Trypanosoma brucei [5], 4.6; in the assay on Trypanosoma brucei [6] it was 30. Also, the “Mean survival time of infected mice (days)” value (from here on “Mean survival time”) in the assay with Trypanosoma brucei [2] amounted to 30.

In the case of `C[n+]1c2ccccc2cc2c(N=[N+]=[N-])cccc21.[Cl-]`, the Activity in the assay with Trypanosoma brucei [1] was 4.8; with Trypanosoma brucei [5], 6.4; in the assay with Trypanosoma brucei [6] it was 4.8. In the assay with Trypanosoma brucei [2], the “Mean survival time” value was 4.4.

With `CC[n+]1c(-c2ccccc2)c2cc(N=[N+]=[N-])ccc2c2ccc(N)cc21.[Cl-]`, the Activity in the assay with Trypanosoma brucei [3] turned out to be 4.6; in the assay on Trypanosoma brucei [4], 30; in the assay on Trypanosoma brucei [7] it was 27.4; in the assay with Trypanosoma brucei [8], 4.

`[N-]=[N+]=Nc1ccc2cc3ccc(N=[N+]=[N-])cc3nc2c1`: the “Mean survival time” value in the assay with Trypanosoma brucei [2] was 6. Also, the Activity in the assay on Trypanosoma brucei [6] worked out at 5.5.

As to `C[n+]1c2ccccc2cc2cc(N=[N+]=[N-])ccc21.[Cl-]`, the Activity in the assay with Trypanosoma brucei [1] was 13.9; in the assay with Trypanosoma brucei [3] it was 4.4; in the assay with Trypanosoma brucei [4] it was 5.5; in the assay on Trypanosoma brucei [5], 14.5; in the assay on Trypanosoma brucei [6], 30; in the assay with Trypanosoma brucei [7], 4.2. In the assay with Trypanosoma brucei [8], the Activity was 4.8. Besides, the “Mean survival time” value in the assay on Trypanosoma brucei [2] was found to be 30. The “Mean survival of mice (days)” value in the assay with Trypanosoma brucei [9] is 4.8.

In the case of `C[n+]1c2cc(N)ccc2cc2ccc(N=[N+]=[N-])cc21.[Cl-]`, the Activity came to 30 with Trypanosoma brucei [1]; 6.9 in the assay with Trypanosoma brucei [3]; 30 in the assay on Trypanosoma brucei [4]; 18.2 in the assay on Trypanosoma brucei [5]; 30 in the assay with Trypanosoma brucei [6]; 30 in the assay on Trypanosoma brucei [7]. Moreover, the figures for the Activity in the assay on Trypanosoma brucei [8] and in the assay on Trypanosoma brucei [10] were 6.4 and 6.3, respectively. Further, the “Mean survival time” value with Trypanosoma brucei [2] was determined as 30. Also, the “Mean survival of mice (days)” value with Trypanosoma brucei [9] amounted to 5.5.

On to `C[n+]1c2cc(N)ccc2cc2ccc(N)cc21.[Cl-]` [EUFLAVINE], for which the Activity in the assay on Trypanosoma brucei [1] is 30; in the assay with Trypanosoma brucei [3], 6.9; in the assay on Trypanosoma brucei [4], 30; in the assay with Trypanosoma brucei [5], 30; in the assay on Trypanosoma brucei [7] it was 17.8; in the assay with Trypanosoma brucei [8], 6.3. This compound also gave an Activity in the assay on Trypanosoma brucei [10] of 7.8. Also, the “Mean survival time” value in the assay on Trypanosoma brucei [2] is on record as 30. Moreover, the “Mean survival of mice (days)” value in the assay on Trypanosoma brucei [9] came to 30.

Take `Nc1c2ccccc2nc2cccc([N+](=O)[O-])c12`: the Activity in the assay on Trypanosoma brucei [1] was 30; in the assay on Trypanosoma brucei [3], 4.4; with Trypanosoma brucei [4], 5.8; with Trypanosoma brucei [5], 25.4; with Trypanosoma brucei [6], 30. Further, in the assay with Trypanosoma brucei [2], the “Mean survival time” value came to 30.

As for `C[n+]1c2ccccc2cc2cc(N)ccc21.[Cl-]`, the Activity came out at 6.8 with Trypanosoma brucei [1]; 3.6 in the assay on Trypanosoma brucei [3]; 6 in the assay with Trypanosoma brucei [4]; 5.8 in the assay with Trypanosoma brucei [5]; 30 with Trypanosoma brucei [6]. Besides, in the assay on Trypanosoma brucei [2], the “Mean survival time” value is recorded as 30.

For the compound `C[n+]1c2ccccc2c(N)c2ccccc21.[Cl-]`, the Activity in the assay with Trypanosoma brucei [1] was 21; with Trypanosoma brucei [3], 4.2; in the assay with Trypanosoma brucei [4], 5.8; in the assay on Trypanosoma brucei [5], 5.4; with Trypanosoma brucei [6], 30. For the same compound, in the assay on Trypanosoma brucei [2], the “Mean survival time” value is 30. The “Mean survival of mice (days)” value in the assay with Trypanosoma brucei [9] was 6.2.

As to `Nc1ccc2c(N)c3ccccc3nc2c1`, the Activity with Trypanosoma brucei [1] was 30; with Trypanosoma brucei [3], 5; with Trypanosoma brucei [4], 17.4; in the assay on Trypanosoma brucei [5], 8.1; in the assay on Trypanosoma brucei [6] it was 30; in the assay with Trypanosoma brucei [7] it was 15. The compound further gave an Activity with Trypanosoma brucei [8] of 5.2. For the same compound, in the assay on Trypanosoma brucei [2], the “Mean survival time” value is on record as 30. Further, the “Mean survival of mice (days)” value in the assay with Trypanosoma brucei [9] is 27.8.

On to `Nc1ccc(Nc2c3ccccc3nc3ccccc23)cc1`, for which the Activity in the assay with Trypanosoma brucei [1] is recorded as 6.4; in the assay with Trypanosoma brucei [3] it was 5.4; in the assay on Trypanosoma brucei [4], 4.4; with Trypanosoma brucei [5], 5; in the assay with Trypanosoma brucei [6], 30. In the assay on Trypanosoma brucei [2], the “Mean survival time” value came out at 30.

On to `[N-]=[N+]=Nc1c2ccccc2nc2cccc([N+](=O)[O-])c12`, for which the Activity in the assay with Trypanosoma brucei [1] is given as 30; with Trypanosoma brucei [3], 4.2; in the assay with Trypanosoma brucei [4] it was 6; in the assay with Trypanosoma brucei [5] it was 10; with Trypanosoma brucei [6] it was 30; with Trypanosoma brucei [7] it was 5. In addition, in the assay on Trypanosoma brucei [8], the Activity is reported as 5.4. Also, the “Mean survival time” value in the assay on Trypanosoma brucei [2] was found to be 30. The “Mean survival of mice (days)” value in the assay on Trypanosoma brucei [9] came to 4.

Regarding `CN(C)CCCNc1c2ccccc2nc2cccc([N+](=O)[O-])c12` [NITRACRINE], the Activity in the assay with Trypanosoma brucei [1] is on record as 30; with Trypanosoma brucei [3], 5.7; in the assay on Trypanosoma brucei [4], 22.9; in the assay on Trypanosoma brucei [5], 5.7; in the assay with Trypanosoma brucei [6], 30; in the assay with Trypanosoma brucei [7], 6.6. Moreover, in the assay with Trypanosoma brucei [8], the Activity amounted to 6. Besides, the “Mean survival time” value with Trypanosoma brucei [2] was found to be 30. The “Mean survival of mice (days)” value with Trypanosoma brucei [9] stood at 10.4.

With `[N-]=[N+]=Nc1c2ccccc2nc2ccccc12`, the Activity with Trypanosoma brucei [1] amounted to 30; in the assay on Trypanosoma brucei [3], 5; with Trypanosoma brucei [4], 30; in the assay on Trypanosoma brucei [5], 30; with Trypanosoma brucei [6], 30; in the assay on Trypanosoma brucei [7], 4. The compound also yielded an Activity in the assay with Trypanosoma brucei [8] of 4.6. Moreover, in the assay on Trypanosoma brucei [2], the “Mean survival time” value was 30. Moreover, the “Mean survival of mice (days)” value with Trypanosoma brucei [9] was 4.2.

On to `[N-]=[N+]=Nc1ccc2nc3ccccc3c(N)c2c1`, for which the Activity in the assay on Trypanosoma brucei [1] was determined as 30; in the assay with Trypanosoma brucei [3], 4.8; in the assay with Trypanosoma brucei [4], 11.6; in the assay on Trypanosoma brucei [5], 5.4; with Trypanosoma brucei [6] it was 30; with Trypanosoma brucei [7], 6. For the same compound, in the assay with Trypanosoma brucei [8], the Activity turned out to be 4.6. Further, the “Mean survival time” value in the assay on Trypanosoma brucei [2] is 9.8. For the same compound, the “Mean survival of mice (days)” value with Trypanosoma brucei [9] is on record as 4.6.

For `C[n+]1c2cc(N=[N+]=[N-])ccc2cc2ccc(N=[N+]=[N-])cc21.[Cl-]`, the Activity with Trypanosoma brucei [1] is recorded as 26.6; with Trypanosoma brucei [3], 5.8; in the assay with Trypanosoma brucei [4], 8.2; in the assay on Trypanosoma brucei [5], 6; in the assay with Trypanosoma brucei [6] it was 30; in the assay on Trypanosoma brucei [7], 5.6. Also, the Activity in the assay with Trypanosoma brucei [8] came to 5.4. Besides, in the assay with Trypanosoma brucei [2], the “Mean survival time” value came to 30. In the assay on Trypanosoma brucei [9], the “Mean survival of mice (days)” value was 5.4.

Regarding `C[n+]1c2ccccc2c(N=[N+]=[N-])c2ccccc21.[Cl-]`, the Activity in the assay with Trypanosoma brucei [1] was found to be 20; in the assay on Trypanosoma brucei [3] it was 5; in the assay with Trypanosoma brucei [4] it was 6.8; in the assay with Trypanosoma brucei [5], 3.6; in the assay on Trypanosoma brucei [6], 30; in the assay with Trypanosoma brucei [7] it was 6.2. Further, the Activity in the assay with Trypanosoma brucei [8] was determined as 5.2. Moreover, the “Mean survival time” value in the assay on Trypanosoma brucei [2] was found to be 30. For the same compound, the “Mean survival of mice (days)” value in the assay on Trypanosoma brucei [9] worked out at 8.6.

As for `[N-]=[N+]=Nc1ccc2c(N)c3ccccc3nc2c1`, the Activity in the assay with Trypanosoma brucei [1] was 14.2; in the assay with Trypanosoma brucei [3] it was 5.8; with Trypanosoma brucei [11], 5.2; in the assay with Trypanosoma brucei [4] it was 7.6; with Trypanosoma brucei [5], 6.3; in the assay on Trypanosoma brucei [6], 26.8. The “Mean survival time” value in the assay with Trypanosoma brucei [2] was 25.3.

Regarding `[N-]=[N+]=Nc1ccc(Nc2c3ccccc3nc3ccccc23)cc1`, the Activity with Trypanosoma brucei [1] came to 30; with Trypanosoma brucei [3] it was 4.4; in the assay on Trypanosoma brucei [4] it was 5.8; in the assay with Trypanosoma brucei [5], 4; in the assay with Trypanosoma brucei [6], 30. Also, the “Mean survival time” value in the assay with Trypanosoma brucei [2] is 4.8.
